# Results: PMC8256004 (ChemMedChem, 2020)
# Columns and labels:
# KPC-Kpn = test: Micro-broth dilution MIC of cefepime in combination with inhibitor, KPC-Kpn; format: cell-based, Klebsiella pneumoniae; conditions: for MIC of cefepime (FEP) in combination with compound, KPC-Kpn: compound at constant 10 μg/mL, FEP 0.12 to 128 μg/mL
# Outline: (§1)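 CLSI broth microdilution. Cultures grown overnight in Mueller-Hinton broth, then diluted to a McFarland standard (OD600 0.224). Cefepime serially diluted from 128 to 0.12 μg/mL, with boronic acid test compound held constant at 10 μg/mL. Incubated overnight at 37 °C and MIC read the next day.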
# K. pneum blaKPC-2 = format: cell-based, Klebsiella pneumoniae; conditions: compound at constant 10 μg/mL; FEP 0.12 to 128 μg/mL
# Outline: as §1
# KPC-2 β-lactamase = KPC-2 β-lactamase (Klebsiella pneumoniae, UniProt Q9F663); test: Competition kinetics of KPC-2 inhibition with nitrocefin as substrate; format: biochemical
# Chain of KPC-2 β-lactamase (Q9F663 25-293, looked up): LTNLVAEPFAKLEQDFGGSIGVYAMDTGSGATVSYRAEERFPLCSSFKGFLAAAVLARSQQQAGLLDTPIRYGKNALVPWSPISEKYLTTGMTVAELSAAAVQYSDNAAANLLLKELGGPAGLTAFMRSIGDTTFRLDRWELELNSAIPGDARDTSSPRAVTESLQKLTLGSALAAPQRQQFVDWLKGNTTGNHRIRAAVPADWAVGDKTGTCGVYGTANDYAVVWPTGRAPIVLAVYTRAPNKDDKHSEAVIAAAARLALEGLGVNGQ
SMILES,"MIC (KPC-Kpn; Klebsiella pneumoniae, read-out: MIC of cefepime (FEP) alone, KPC-Kpn)","MIC of cefepime (FEP) in combination with compound, KPC-Kpn (KPC-Kpn)","MIC of cefepime (FEP) in combination with compound, K. pneum blaKPC-2 (K. pneum blaKPC-2)",Ki (KPC-2 β-lactamase)
"CO/N=C(\C(=O)N[C@@H]1C(=O)N2C(C(=O)[O-])=C(C[N+]3(C)CCCC3)CS[C@H]12)c1csc(N)n1 [FEP, cefepime]",32 mg/L,,,
NC(=O)[C@@H]1CC[C@@H]2CN1C(=O)N2OS(=O)(=O)O [avibactam],,< 0.12 mg/L,< 0.12 mg/L,
O=C(O)C[C@@H]1CC[C@H](NC(=O)Cc2cccs2)B(O)O1 [vaborbactam],,0.5 mg/L,1 mg/L,0.02 ± 0.003 µM
